Reference: ChEMBL document CHEMBL4257478, “Design, synthesis and evaluation of (R)-3-(7-(methyl(7H-pyrrolo[2,3-d]pyrimidin-4-yl)amino)-5-azaspiro[2.4]heptan-5-yl)-3-oxopropanenitrile as a JAK1-selective inhibitor” (Medchemcomm, 2018)

How the values were obtained:
[1] = target: Tyrosine-protein kinase JAK1 (Homo sapiens, UniProt P23458); experiment: Inhibition of human JAK1 using GEEPLYWSFPAKKK as substrate after 40 mins in presence of [gamma-33P-ATP] by scintillation counting method
[2] = target: T1, Tyrosine-protein kinase JAK2 (Homo sapiens, UniProt O60674); experiment: Inhibition of human JAK2 using KTFCGTPEYLAPEVRREPRILSEEEQEMFRDFDYIADWC as substrate after 40 mins in presence of [gamma-33P-ATP] by scintillation counting method
[3] = target: Voltage-gated inwardly rectifying potassium channel KCNH2 (Homo sapiens, UniProt Q12809); experiment: Inhibition of human ERG expressed in HEK293 cells after 5 mins by automated planar patch clamp method; assay type: cell-based
[4] = target: T1, Tyrosine-protein kinase JAK2; experiment: Inhibition of human JAK2 at 10 uM using KTFCGTPEYLAPEVRREPRILSEEEQEMFRDFDYIADWC as substrate after 40 mins in presence of [gamma-33P-ATP] by scintillation counting method relative to control
[5] = Cmax in Sprague-Dawley rat at 10 mg/kg, po after 0.25 to 24 hrs by LC-MS/MS method; assay type: ADME, organism-based; set-up: dose 10 mg/kg, route oral; conditions: in vivo
Procedure, shortened: (§1)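 Male Sprague Dawley rats, 7-8 weeks old, n=4 per group. IV dose 5 mg/kg free base in 10% ethanol/90% PEG400; oral dose 10 mg/kg as corn oil suspension after 16 h fast. Blood taken 0.08-24 h (IV) or 0.25-24 h (PO). Plasma diluted in acetonitrile with internal standard, analysed by LC-MS/MS, parameters by non-compartmental analysis.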

[6] = Tmax in Sprague-Dawley rat at 10 mg/kg, po after 0.25 to 24 hrs by LC-MS/MS method; assay type: ADME, organism-based; conditions: in vivo
Procedure, shortened: (§2)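 Male Sprague Dawley rats, 7–8 weeks old, n=4, fasted 16 h. Free base given at 10 mg/kg po as a corn oil suspension (5 mL/kg); a 5 mg/kg iv arm used 10% ethanol/90% PEG400. Plasma sampled 0.25–24 h, acetonitrile-precipitated with internal standard, and measured by LC-MS/MS. Parameters derived by non-compartmental analysis.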

[7] = Half life in Sprague-Dawley rat at 10 mg/kg, po after 0.25 to 24 hrs by LC-MS/MS method; assay type: ADME, organism-based; conditions: in vivo; procedure, shortened: as §1
Rattus norvegicus [8] = experiment: AUC (0 to infinity) in Sprague-Dawley rat at 10 mg/kg, po after 0.25 to 24 hrs by LC-MS/MS method; assay type: ADME, organism-based; set-up: dose 10 mg/kg, route oral, time infinity; conditions: in vivo; procedure, shortened: as §1
Rattus norvegicus [9] = experiment: AUC (0 to t) in Sprague-Dawley rat at 10 mg/kg, po after 0.25 to 24 hrs by LC-MS/MS method; assay type: ADME, organism-based; set-up: time lower 0.25 hr, dose 10 mg/kg, time upper 24 hr, route oral; conditions: in vivo; procedure, shortened: as §1
[10] = MRT in Sprague-Dawley rat at 10 mg/kg, po after 0.25 to 24 hrs by LC-MS/MS method; assay type: ADME, organism-based; conditions: in vivo; procedure, shortened: as §1
[11] = Oral bioavailability in Sprague-Dawley rat at 10 mg/kg after 0.25 to 24 hrs by LC-MS/MS method; assay type: ADME, organism-based; conditions: in vivo; procedure, shortened: as §2
[12] = Half life in Sprague-Dawley rat at 5 mg/kg, iv after 0.08 to 24 hrs by LC-MS/MS method; assay type: ADME, organism-based; conditions: in vivo; procedure, shortened: as §1
Rattus norvegicus [13] = experiment: AUC (0 to t) in Sprague-Dawley rat at 5 mg/kg, iv after 0.08 to 24 hrs by LC-MS/MS method; assay type: ADME, organism-based; set-up: time upper 24 hr, time lower 0.08 hr, dose 5 mg/kg, route intravenous; conditions: in vivo; procedure, shortened: as §1
[14] = MRT in Sprague-Dawley rat at 5 mg/kg, iv after 0.08 to 24 hrs by LC-MS/MS method; assay type: ADME, organism-based; conditions: in vivo; procedure, shortened: as §1
Rattus norvegicus [15] = experiment: Antiarthritic activity in adjuvant-induced SPF LEW/SsNSlc rat arthritis model assessed as paw thickness at 10 mg/kg, po qd measured on day 14; assay type: functional
Procedure, shortened: (§3)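 Lewis rats were 10 weeks old after 2 weeks acclimation. Immunized s.c. at the tail base with 0.1 mL complete Freund's adjuvant containing 10 mg/mL heat-killed mycobacterium. From day 12 post-immunization (day 1), n=10 per group, oral dosing once daily for 14 days, vehicle corn oil. Clinical score and hind paw measured twice weekly.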

Rattus norvegicus [16] = experiment: Antiarthritic activity in adjuvant-induced SPF LEW/SsNSlc rat arthritis model assessed as paw thickness at 20 mg/kg, po qd measured on day 14; assay type: functional; procedure, shortened: as §3

T1 sequence (O60674 whole entry): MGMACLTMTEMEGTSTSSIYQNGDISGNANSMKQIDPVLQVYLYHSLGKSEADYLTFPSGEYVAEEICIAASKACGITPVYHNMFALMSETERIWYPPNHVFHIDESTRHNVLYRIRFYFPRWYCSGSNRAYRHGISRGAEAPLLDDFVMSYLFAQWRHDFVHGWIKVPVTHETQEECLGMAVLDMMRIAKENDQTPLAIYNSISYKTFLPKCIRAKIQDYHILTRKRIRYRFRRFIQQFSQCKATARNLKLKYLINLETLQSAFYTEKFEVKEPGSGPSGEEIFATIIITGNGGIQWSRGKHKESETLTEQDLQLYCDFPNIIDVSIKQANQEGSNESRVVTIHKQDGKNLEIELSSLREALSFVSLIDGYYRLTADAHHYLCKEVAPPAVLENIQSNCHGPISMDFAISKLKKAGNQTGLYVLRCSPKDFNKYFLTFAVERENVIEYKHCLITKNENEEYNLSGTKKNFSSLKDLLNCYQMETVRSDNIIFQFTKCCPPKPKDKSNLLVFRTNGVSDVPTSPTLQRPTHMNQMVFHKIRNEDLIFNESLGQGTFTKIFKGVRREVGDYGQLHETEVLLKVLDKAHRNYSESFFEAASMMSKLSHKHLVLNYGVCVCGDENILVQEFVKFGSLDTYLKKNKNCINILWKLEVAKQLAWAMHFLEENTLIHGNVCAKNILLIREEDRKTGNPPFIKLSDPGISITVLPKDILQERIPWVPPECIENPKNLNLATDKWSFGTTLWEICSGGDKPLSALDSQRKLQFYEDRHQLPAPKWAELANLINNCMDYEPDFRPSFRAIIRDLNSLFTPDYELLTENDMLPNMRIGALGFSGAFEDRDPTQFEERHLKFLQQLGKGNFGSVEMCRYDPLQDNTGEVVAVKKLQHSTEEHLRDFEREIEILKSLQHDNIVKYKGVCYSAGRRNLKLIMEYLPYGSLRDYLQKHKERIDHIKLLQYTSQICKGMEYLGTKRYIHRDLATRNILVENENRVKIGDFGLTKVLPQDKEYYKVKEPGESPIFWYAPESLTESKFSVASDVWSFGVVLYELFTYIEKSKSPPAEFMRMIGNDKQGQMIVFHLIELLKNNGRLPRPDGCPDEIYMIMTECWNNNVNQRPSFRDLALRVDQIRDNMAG
Chain of Voltage-gated inwardly rectifying potassium channel KCNH2 (Q12809 whole entry): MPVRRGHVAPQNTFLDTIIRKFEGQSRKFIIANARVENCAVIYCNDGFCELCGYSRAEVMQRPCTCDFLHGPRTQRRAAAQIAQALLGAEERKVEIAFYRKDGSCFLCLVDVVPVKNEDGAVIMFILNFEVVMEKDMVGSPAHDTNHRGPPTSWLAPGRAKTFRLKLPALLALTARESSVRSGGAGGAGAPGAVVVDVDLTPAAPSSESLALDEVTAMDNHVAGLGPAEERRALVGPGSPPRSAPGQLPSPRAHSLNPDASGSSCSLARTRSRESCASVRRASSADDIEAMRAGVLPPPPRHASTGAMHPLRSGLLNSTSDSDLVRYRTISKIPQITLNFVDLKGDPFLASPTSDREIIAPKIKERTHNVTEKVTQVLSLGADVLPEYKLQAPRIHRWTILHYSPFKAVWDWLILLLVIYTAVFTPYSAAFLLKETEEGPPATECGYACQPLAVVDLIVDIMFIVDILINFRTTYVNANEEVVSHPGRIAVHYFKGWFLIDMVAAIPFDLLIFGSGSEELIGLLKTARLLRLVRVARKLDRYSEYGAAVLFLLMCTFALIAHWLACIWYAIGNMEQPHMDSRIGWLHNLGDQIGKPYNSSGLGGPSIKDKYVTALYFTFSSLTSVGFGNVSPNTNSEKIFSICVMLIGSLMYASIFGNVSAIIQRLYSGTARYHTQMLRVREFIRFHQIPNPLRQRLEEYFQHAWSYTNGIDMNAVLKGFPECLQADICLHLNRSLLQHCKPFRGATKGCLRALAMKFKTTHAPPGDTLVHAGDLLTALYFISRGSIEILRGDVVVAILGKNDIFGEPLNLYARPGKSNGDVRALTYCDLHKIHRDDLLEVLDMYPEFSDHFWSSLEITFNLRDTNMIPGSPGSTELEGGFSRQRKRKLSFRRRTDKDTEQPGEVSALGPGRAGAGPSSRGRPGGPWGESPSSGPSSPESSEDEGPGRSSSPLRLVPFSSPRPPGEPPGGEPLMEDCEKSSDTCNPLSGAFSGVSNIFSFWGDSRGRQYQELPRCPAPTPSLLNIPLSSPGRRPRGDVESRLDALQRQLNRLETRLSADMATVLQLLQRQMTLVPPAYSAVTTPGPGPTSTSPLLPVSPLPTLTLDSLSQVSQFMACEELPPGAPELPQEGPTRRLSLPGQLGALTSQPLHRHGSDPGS
Chain of Tyrosine-protein kinase JAK1 (P23458 whole entry): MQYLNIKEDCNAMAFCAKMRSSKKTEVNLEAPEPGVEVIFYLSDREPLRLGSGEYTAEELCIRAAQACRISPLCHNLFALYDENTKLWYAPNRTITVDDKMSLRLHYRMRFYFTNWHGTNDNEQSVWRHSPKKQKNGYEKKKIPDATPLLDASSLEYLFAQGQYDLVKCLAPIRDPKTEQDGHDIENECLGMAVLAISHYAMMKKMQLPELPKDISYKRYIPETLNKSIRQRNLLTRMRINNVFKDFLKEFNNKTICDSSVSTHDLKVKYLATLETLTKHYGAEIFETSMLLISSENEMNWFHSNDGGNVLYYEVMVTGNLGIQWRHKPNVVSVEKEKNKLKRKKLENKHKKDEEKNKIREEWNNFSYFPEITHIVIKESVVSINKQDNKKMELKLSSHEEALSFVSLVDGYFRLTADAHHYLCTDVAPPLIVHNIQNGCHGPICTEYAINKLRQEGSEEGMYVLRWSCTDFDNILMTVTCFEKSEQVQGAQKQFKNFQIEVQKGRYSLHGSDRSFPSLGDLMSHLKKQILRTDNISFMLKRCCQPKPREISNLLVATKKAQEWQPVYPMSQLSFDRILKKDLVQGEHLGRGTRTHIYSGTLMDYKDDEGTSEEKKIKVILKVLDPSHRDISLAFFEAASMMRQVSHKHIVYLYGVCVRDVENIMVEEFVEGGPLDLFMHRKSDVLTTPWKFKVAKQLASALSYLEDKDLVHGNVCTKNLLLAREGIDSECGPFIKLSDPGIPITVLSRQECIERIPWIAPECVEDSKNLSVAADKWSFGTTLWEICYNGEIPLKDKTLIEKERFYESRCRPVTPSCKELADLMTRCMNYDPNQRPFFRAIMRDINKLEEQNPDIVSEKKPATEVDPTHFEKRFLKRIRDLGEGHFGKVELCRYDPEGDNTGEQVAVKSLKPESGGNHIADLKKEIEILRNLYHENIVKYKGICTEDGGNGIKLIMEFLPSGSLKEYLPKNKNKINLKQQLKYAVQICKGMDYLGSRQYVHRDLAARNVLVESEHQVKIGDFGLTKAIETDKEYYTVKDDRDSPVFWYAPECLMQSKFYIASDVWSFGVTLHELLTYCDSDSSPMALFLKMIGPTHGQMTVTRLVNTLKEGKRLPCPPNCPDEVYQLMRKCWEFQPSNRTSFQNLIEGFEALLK

| SMILES | IC50 [1] [nM] | IC50 [2] [nM] | IC50 [3] [nM] | inhibition at 10 µM [4] [%] | Cmax [5] [ng/mL] | Tmax [6] [h] | half-life [7] [h] | AUC (Rattus norvegicus [8]) [ng·h/mL] | AUCt (Rattus norvegicus [9]) [ng·h/mL] | MRT [10] [h] | bioavailability [11] [%] | half-life [12] [h] | AUCt (Rattus norvegicus [13]) [ng·h/mL] | MRT [14] [h] | Activity (Rattus norvegicus [15]) [mm] | Activity (Rattus norvegicus [16]) [mm] |
| --- | --- | --- | --- | --- | --- | --- | --- | --- | --- | --- | --- | --- | --- | --- | --- | --- |
| CCS(=O)(=O)N1C[C@H](N(C)c2ncnc3[nH]ccc23)C2(CC2)C1 | 7.2 | 180 |  |  |  |  |  |  |  |  |  |  |  |  |  |  |
| CN(c1ncnc2[nH]ccc12)[C@H]1CN(C(=O)CC#N)CC12CC2 |  |  | 120000 | 90 | 1000 | 0.3 | 2.1 | 2100 | 1900 | 3.1 | 110 | 1.2 | 900 | 1.1 | 10.21 | 10.2 |
